A short description of test [1]: Inhibition of soybean LOX using arachidonic acid as substrate incubated for 5 mins. The arrangement: species or system Glycine max. The method, boiled down: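 Soybean lipoxygenase in assay buffer, compounds at 10⁻⁴–10⁻⁸ M from DMSO stocks, triplicate. Reaction started with arachidonic acid and shaken 5 min. Chromogen added, shaken 5 min more, absorbance read at 490 nm. Blanks were buffer + AA. % inhibition computed with chromogen extinction coefficient 9.47 mM⁻¹.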

Test [2] has as its target T1, Prostaglandin G/H synthase 1 (Ovis aries, UniProt P05979).
T1 sequence (P05979 whole entry): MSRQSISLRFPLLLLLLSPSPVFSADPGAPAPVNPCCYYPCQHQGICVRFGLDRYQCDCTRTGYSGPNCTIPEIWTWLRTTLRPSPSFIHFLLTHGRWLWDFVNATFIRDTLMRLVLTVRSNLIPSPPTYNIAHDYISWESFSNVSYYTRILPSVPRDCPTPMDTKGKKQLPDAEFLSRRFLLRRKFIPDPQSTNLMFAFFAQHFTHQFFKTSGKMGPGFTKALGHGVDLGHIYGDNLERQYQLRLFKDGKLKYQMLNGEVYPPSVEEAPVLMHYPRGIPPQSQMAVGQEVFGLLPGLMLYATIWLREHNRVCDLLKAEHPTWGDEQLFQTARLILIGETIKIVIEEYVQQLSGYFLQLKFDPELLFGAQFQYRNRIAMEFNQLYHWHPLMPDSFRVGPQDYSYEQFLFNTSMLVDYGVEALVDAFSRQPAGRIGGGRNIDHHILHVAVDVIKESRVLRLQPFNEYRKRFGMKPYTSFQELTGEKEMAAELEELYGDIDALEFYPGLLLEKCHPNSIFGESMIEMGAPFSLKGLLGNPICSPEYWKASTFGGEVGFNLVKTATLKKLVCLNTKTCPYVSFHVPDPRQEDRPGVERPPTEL
Briefly: Inhibition of ovine COX-1 using arachidonic acid as substrate preincubated for 10 mins followed by substrate addition and measured after 2 mins by EIA. In short, it runs like this: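 COX-1 EIA run at 10⁻⁴–10⁻⁸ M in triplicate. Enzyme with heme in reaction buffer plus inhibitor, incubated 10 min at 37 °C. Boiled (3 min) enzyme served as background. Prostaglandin output quantified to give IC50.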

Test [3] has as its system Mus musculus. Kind of test: Analgesic activity in Swiss albino mouse assessed as inhibition of acetic acid-induced writhing at 5 mg/kg, ip administered 30 mins prior to acetic acid challenge and measured after 30 mins relative to control. It counts as functional. The method, boiled down: (§1)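 Mice pretreated i.p. with indomethacin (10 mg/kg) or test compound (5 mg/kg) 30 min before 0.6% v/v acetic acid injection. Control group also received acetic acid. Animals placed in a transparent box and abdominal writhings counted for 30 min. Six animals per group, one-way ANOVA with Tukey's test, mean ± SEM.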
On the technique in general: Writhing tests count abdominal constrictions after an irritant is injected.

Test [4] relates to Mus musculus. Kind of test: Antiinflammatory activity in Swiss albino mouse model of carrageenan-induced paw edema assessed as reduction in paw thickness at 5 mg/kg, administered 30 mins prior to carrageenan challenge and measured upto 360 mins relative to control. Format: functional. The arrangement: scale not given: the % may be the effect or the level left. Conditions: time 390 min, 6.5 h. The method, boiled down: (§2)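 100 μL freshly prepared 1% carrageenan injected into the subplantar hind paw, with indomethacin (10 mg/kg) or test compound given 30 min before. Dose–response arm used 0.5, 2.5, 5, 10, 20 mg/kg. Six animals per group. Paw thickness (mm) read at 15, 30, 60, 120, 180, 240, 300, 360 min. Result expressed as % decrease versus control.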
Background: In the carrageenan paw model, swelling and tenderness develop within hours.

The target in test [5] is Prostaglandin G/H synthase 1 (Homo sapiens) (UniProt P23219). Kind of test: Inhibition of COX1 in human whole blood assessed as reduction in calcium ionophore-stimulated TXB2 production by ELISA. Format: tissue-based. A general note: An ELISA detects its analyte on a solid surface through an enzyme-linked reagent.
For test [6], the system named is Mus musculus. Briefly: Analgesic activity in Swiss albino mouse assessed as inhibition of acetic acid-induced writhing at 10 mg/kg, ip administered 30 mins prior to acetic acid challenge and measured after 30 mins relative to control. Format: functional. More on the design: scale not given: the % may be the effect or the level left. Conditions: time 60 min, 1 h. The method, boiled down:
as §1

Test [7] relates to Mus musculus. Kind of test: Antiinflammatory activity in Swiss albino mouse model of carrageenan-induced paw edema assessed as reduction in paw thickness at 10 mg/kg, administered 30 mins prior to carrageenan challenge and measured upto 360 mins. It counts as functional. The arrangement: scale not given: the % may be the effect or the level left. The note with it: time 390 min, 6.5 h. The method, boiled down:
as §2

SMILES strings stand for the structures. Active and inactive are the calls of the source. The rule behind the calls is not given here. Some results are limits rather than exact numbers.

Chain of Prostaglandin G/H synthase 1 (Homo sapiens) (P23219 whole entry): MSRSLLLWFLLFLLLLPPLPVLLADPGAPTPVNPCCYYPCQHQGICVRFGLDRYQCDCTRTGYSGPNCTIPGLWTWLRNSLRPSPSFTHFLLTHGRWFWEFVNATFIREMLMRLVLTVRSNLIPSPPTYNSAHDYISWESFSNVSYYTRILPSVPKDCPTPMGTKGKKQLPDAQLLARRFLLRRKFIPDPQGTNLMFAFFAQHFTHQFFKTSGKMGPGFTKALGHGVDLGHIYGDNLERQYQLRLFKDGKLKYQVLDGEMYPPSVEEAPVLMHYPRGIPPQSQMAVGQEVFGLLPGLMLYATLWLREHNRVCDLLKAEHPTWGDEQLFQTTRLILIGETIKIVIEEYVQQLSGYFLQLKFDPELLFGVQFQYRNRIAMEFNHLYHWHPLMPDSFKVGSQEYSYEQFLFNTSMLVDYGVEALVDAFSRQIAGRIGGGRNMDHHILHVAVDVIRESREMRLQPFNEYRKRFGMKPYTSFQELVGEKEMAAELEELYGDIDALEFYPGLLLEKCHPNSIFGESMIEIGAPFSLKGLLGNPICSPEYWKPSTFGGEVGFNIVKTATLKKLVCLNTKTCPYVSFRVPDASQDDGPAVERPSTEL

By IC50 is commonly meant the concentration that gives 50% inhibition. Regarding `COc1cc(-c2cc(C(=O)CCCOc3ccc4ccc(=O)oc4c3)nn2-c2ccccc2)cc(OC)c1OC`, the IC50 in test [1] amounted to 0.87 µM; in test [2] it was 53.1 µM.
For the compound `CCOC(=O)[C@H](OCc1cnnn1[C@@H](CO)C(=O)OC)[C@@H](OCc1cnnn1[C@@H](CO)C(=O)OC)C(=O)OCC`, the IC50 in test [1] is 1.3 µM; in test [2], 54 µM. The result in the test on Mus musculus [3] (time 60.0 min) was Active.
`CCOC(=O)Cn1nncc1COc1ccc2ccccc2c1-c1c(OCc2cnnn2CC(=O)OCC)ccc2ccccc12`: the half-maximal inhibitory concentration (IC50) came out at 11 µM in test [1] and 70 µM in test [2].
As to `COC(=O)[C@H](Cc1ccc(O)cc1)n1nncc1COc1ccc2ccccc2c1-c1c(OCc2cnnn2[C@@H](Cc2ccc(O)cc2)C(=O)OC)ccc2ccccc12`, the results for the IC50 in test [1] and in test [2] were 0.6 µM and above 10 µM, respectively. Besides, in the test on Mus musculus [3] (time 60.0 min), the outcome was inactive.
In the case of `COC(=O)[C@H](CO)n1nncc1COc1ccc2ccccc2c1-c1c(OCc2cnnn2[C@@H](CO)C(=O)OC)ccc2ccccc12`, the results for the IC50 in test [1] and in test [2] were 6 µM and 86 µM, respectively.
Take `CCOC(=O)[C@H](OCc1cnnn1[C@@H](Cc1ccccc1)C(=O)OC)[C@@H](OCc1cnnn1[C@@H](Cc1ccccc1)C(=O)OC)C(=O)OCC`: the half-inhibitory concentration (IC50) in test [1] is 0.09 µM; in test [2], 90 µM.
The like results for `CCOC(=O)[C@H](O)[C@@H](OCc1cnnn1[C@@H](Cc1ccccc1)C(=O)OC)C(=O)OCC` were, in that order, 8 µM and 55 µM.
The like results for `CCOC(=O)[C@H](O)[C@@H](OCc1cnnn1[C@@H](CO)C(=O)OC)C(=O)OCC` were, in that order, 14 µM and 110 µM.
Take `Cc1ccc(-c2cc(C(F)(F)F)nn2-c2ccc(S(N)(=O)=O)cc2)cc1` [CELECOXIB]: the Activity in the test on Mus musculus [3] (time 60 min, 1 h) turned out to be 62%; in the test with Mus musculus [4], 33%.
In the case of `COc1ccc2c(c1)c(CC(=O)O)c(C)n2C(=O)c1ccc(Cl)cc1` [INDOMETHACIN], the figures for the Activity (in test [5]; in the test on Mus musculus [6]; in the test on Mus musculus [7]) were 0.9 ng/mL, 55% and 30%, respectively.
Consider `O=C1NC(=O)C(=Cc2cn(C[C@H](O)COc3cc(O)c4c(=O)cc(-c5ccccc5)oc4c3)c3ccccc23)C(=O)N1`, for which the results for the IC50 in test [1] and in test [2] were 0.0015 µM and 0.34 µM, respectively.
For the compound `O=C(O)[C@H](OCc1cnnn1[C@@H](Cc1ccccc1)C(=O)O)[C@@H](OCc1cnnn1[C@@H](Cc1ccccc1)C(=O)O)C(=O)O`, the half-inhibitory concentration (IC50) in test [1] is 0.5 µM. Moreover, in the test with Mus musculus [3] (time 60.0 min), the result was inactive.
With `CC1(C)Cc2c(-c3ccccc3)c(-c3ccc(Cl)cc3)c(CC(=O)O)n2C1` [LICOFELONE], the values for the IC50 in test [1] and in test [2] were 0.18 µM and 0.21 µM, respectively.
On to `CCOC(=O)[C@H](OCc1cnnn1[C@@H](Cc1ccc(O)cc1)C(=O)OC)[C@@H](OCc1cnnn1[C@@H](Cc1ccc(O)cc1)C(=O)OC)C(=O)OCC`, for which the IC50 was 0.15 µM in test [1] and above 10 µM in test [2]. The result in the test on Mus musculus [3] (time 60.0 min) was inactive.
In the case of `COc1ccc(-n2nc(CCC(=O)N(C)O)cc2-c2ccc(Cl)cc2)cc1` [TEPOXALIN], the half-inhibitory concentration (IC50) in test [1] was found to be 0.15 µM.
Regarding `CCOC(=O)[C@H](OCc1cnnn1[C@H](Cc1ccc(O)cc1)C(=O)OC)[C@@H](OCc1cnnn1[C@@H](Cc1ccc(O)cc1)C(=O)OC)C(=O)OCC`, the 50% inhibitory concentration (IC50) was 0.14 µM in test [1] and above 10 µM in test [2].
The like results for `Cc1ccc(S(=O)(=O)n2cc(C(=O)C(=O)N[C@H](C(=O)NCC(=O)O)c3c[nH]c4ccccc34)c3ccccc32)cc1` were, in that order, 0.08 µM and 12.9 µM.
On to `CCOC(=O)Cn1nncc1CO[C@@H](C(=O)OCC)[C@@H](O)C(=O)OCC`, for which the results for the half-inhibitory concentration (IC50) in test [1] and in test [2] were 6 µM and 95 µM, respectively.
Turning to `CCOC(=O)[C@H](O)[C@@H](OCc1cnnn1[C@@H](Cc1ccc(O)cc1)C(=O)OC)C(=O)OCC`, the concentration for half-maximal inhibition (IC50) in test [1] was 12 µM; in test [2] it was 80 µM.
The like results for `COC(=O)[C@H](Cc1ccccc1)n1nncc1COc1ccc2ccccc2c1-c1c(OCc2cnnn2[C@@H](Cc2ccccc2)C(=O)OC)ccc2ccccc12` were, in that order, 3 µM and 150 µM.
On to `CC(c1cc2ccccc2s1)N(O)C(N)=O` (configuration not stated) [ZILEUTON], for which the IC50 in test [1] worked out at 0.3 µM.
Turning to `CCOC(=O)[C@H](OCc1cnnn1[C@@H](Cc1c[nH]c2ccccc12)C(=O)OC)[C@@H](OCc1cnnn1[C@@H](Cc1c[nH]c2ccccc12)C(=O)OC)C(=O)OCC`, the results for the IC50 in test [1] and in test [2] were 0.45 µM and above 10 µM, respectively. For the same compound, in the test with Mus musculus [3] (time 60.0 min), the result was inactive.
Take `COC(=O)[C@H](Cc1c[nH]c2ccccc12)n1nncc1COc1ccc2ccccc2c1-c1c(OCc2cnnn2[C@@H](Cc2c[nH]c3ccccc23)C(=O)OC)ccc2ccccc12`: the IC50 in test [1] is 1 µM; in test [2] it was 90 µM.
As to `CCOC(=O)Cn1nncc1CO[C@@H](C(=O)OCC)[C@@H](OCc1cnnn1CC(=O)OCC)C(=O)OCC`, the IC50 in test [1] stood at 0.3 µM; in test [2] it was 60 µM. In the test on Mus musculus [3] (time 60.0 min), the outcome was Active.

The values above are taken from ChEMBL document CHEMBL5032505, “Design, Synthesis, and Activity Evaluation of Stereoconfigured Tartarate Derivatives as Potential Anti-inflammatory Agents In Vitro and In Vivo” (J Med Chem, 2021).
